Data set [1] concerns Lymphocyte. Put plainly: Genotoxicity in human lymphocytes at 0.5 to 355 ug/mL after 3 to 28 hrs in absence of rat liver S9 fraction by micronucleus assay. It counts as toxicity, cell-based.
In data set [2] the test system is Salmonella typhimurium. Nature of the data set: Genotoxicity in Salmonella typhimurium TA1537 assessed as number of revertants per plate at 5000 ug/plate in presence of rat liver S9 fraction by Ames test (reference value: 11 +/- 4). The class given is toxicity. The following applies: salmonella enterica subsp. enterica serovar typhimurium. (In general: In the Ames test, an excess of revertant colonies over the control signals mutagenicity.)

Data set [3] has as its system Salmonella typhimurium. Nature of the data set: Genotoxicity in Salmonella typhimurium TA98 assessed as number of revertants per plate at 1.5 ug/plate in presence of rat liver S9 fraction by Ames test (reference value: 19 +/- 8). It counts as toxicity. The conditions noted are these: salmonella enterica subsp. enterica serovar typhimurium.
Data set [4] deals with Escherichia coli. Nature of the data set: Genotoxicity in Escherichia coli WP2uvrA assessed as number of revertants per plate at 5000 ug/plate in absence of rat liver S9 fraction by Ames test (reference value: 45 +/- 9). The class given is toxicity.
Data set [5] deals with Salmonella typhimurium. Nature of the data set: Genotoxicity in Salmonella typhimurium TA1537 assessed as number of revertants per plate at 50 ug/plate in presence of rat liver S9 fraction by Ames test (reference value: 11 +/- 4). The following applies: salmonella enterica subsp. enterica serovar typhimurium. It counts as toxicity.
In data set [6] the test system is Escherichia coli. Put plainly: Genotoxicity in Escherichia coli WP2uvrA assessed as number of revertants per plate at 15 ug/plate in absence of rat liver S9 fraction by Ames test (reference value: 45 +/- 9). The class given is toxicity.
The test system of data set [7] is Salmonella typhimurium. Put plainly: Genotoxicity in Salmonella typhimurium TA98 assessed as number of revertants per plate at 5000 ug/plate in absence of rat liver S9 fraction by Ames test (reference value: 14 +/- 6). It counts as toxicity. The following applies: salmonella enterica subsp. enterica serovar typhimurium.
In data set [8] the test system is Salmonella typhimurium. Nature of the data set: Genotoxicity in Salmonella typhimurium TA98 assessed as number of revertants per plate at 5000 ug/plate in presence of rat liver S9 fraction by Ames test (reference value: 19 +/- 8). The class given is toxicity. The conditions noted are these: salmonella enterica subsp. enterica serovar typhimurium.
Data set [9] concerns Salmonella typhimurium. Nature of the data set: Genotoxicity in Salmonella typhimurium TA100 assessed as number of revertants per plate at 50 ug/plate in absence of rat liver S9 fraction by Ames test (reference value: 154 +/- 9). The class given is toxicity. The following applies: salmonella enterica subsp. enterica serovar typhimurium.
For data set [10], the system named is Escherichia coli. Put plainly: Genotoxicity in Escherichia coli WP2uvrA assessed as number of revertants per plate at 1.5 ug/plate in absence of rat liver S9 fraction by Ames test (reference value: 45 +/- 9). It counts as toxicity.
In a further data set the test system is Rattus norvegicus. Put plainly: Genotoxicity in rat assessed as change in polychromatic erythrocytes in bone marrow at 2000 mg/kg administered via oral gavage measured after 24 hrs post dose by micronucleus assay relative to control. It counts as toxicity, organism-based. The conditions noted are these: in vivo.
Data set [11] concerns Salmonella typhimurium. Put plainly: Genotoxicity in Salmonella typhimurium TA100 assessed as number of revertants per plate at 15 ug/plate in presence of rat liver S9 fraction by Ames test (reference value: 141 +/- 1). It counts as toxicity. The following applies: salmonella enterica subsp. enterica serovar typhimurium.
Data set [12] concerns Salmonella typhimurium. Put plainly: Genotoxicity in Salmonella typhimurium TA1535 assessed as number of revertants per plate at 5 ug/plate in absence of rat liver S9 fraction by Ames test (reference value: 10 +/- 3). The conditions noted are these: salmonella enterica subsp. enterica serovar typhimurium. It counts as toxicity.
The subject of data set [13] is Salmonella typhimurium. Nature of the data set: Genotoxicity in Salmonella typhimurium TA98 assessed as number of revertants per plate at 1500 ug/plate in presence of rat liver S9 fraction by Ames test (reference value: 19 +/- 8). The class given is toxicity. The following applies: salmonella enterica subsp. enterica serovar typhimurium.
Data set [14] relates to Lymphocyte. Nature of the data set: Genotoxicity in human lymphocytes assessed as replication index at 160 ug/mL after 28 hrs in absence of rat liver S9 fraction by micronucleus assay relative to control. It counts as toxicity, cell-based. A digest of the protocol:
(§1)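 Human lymphocytes exposed for 3 h with or without rat liver S9, or 28 h without S9, with 1% DMSO as vehicle control. Replication index = (binucleated + 2 × multinucleated cells)/total cells. Cytotoxicity (%) = 100 − (RI treated/RI vehicle) × 100.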

The test system of data set [15] is Lymphocyte. Nature of the data set: Genotoxicity in human lymphocytes assessed as replication index at 40 ug/mL after 28 hrs in absence of rat liver S9 fraction by micronucleus assay relative to control. It counts as toxicity, cell-based. A digest of the protocol:
as §1

For data set [16], the system named is Plasmodium falciparum. Nature of the data set: Antimalarial activity against intraerythrocytic stage of Plasmodium falciparum assessed as time required to clear 99.9% of initial parasite population at 10 times IC50 preincubated for 24 hrs followed by [3H]-hypoxanthine addition measured after 24 hrs by scintillation counting method. The class given is functional. In short, it runs like this: (§2)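 In vitro P. falciparum parasite reduction ratio assay run at 10×, 30× and 100× IC50. Derived parameters: lag phase (time to maximal killing), PRR (parasites killed per life cycle) and PCT99.9% (time to clear 99.9% of the initial parasite population).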

Data set [17] relates to Plasmodium falciparum. Put plainly: Antimalarial activity against intraerythrocytic stage of Plasmodium falciparum assessed as time required to clear 99.9% of initial parasite population at 100 times IC50 preincubated for 24 hrs followed by [3H]-hypoxanthine addition measured after 24 hrs by scintillation counting method. It counts as functional. In short, it runs like this:
as §2

Data set [18] concerns Plasmodium falciparum. Put plainly: Antimalarial activity against intraerythrocytic stage of Plasmodium falciparum assessed as parasite reduction ratio at 10 times IC50 preincubated for 24 hrs followed by [3H]-hypoxanthine addition measured after 24 hrs by scintillation counting method. The class given is functional. A digest of the protocol: as §2
For data set [19], the system named is Lymphocyte. Nature of the data set: Genotoxicity in human lymphocytes assessed as increase in frequency of micronucleated cells at 80 ug/mL after 28 hrs in absence of rat liver S9 fraction by micronucleus assay (reference value: 0.74%). The class given is toxicity, cell-based.
Data set [20] concerns Escherichia coli. Put plainly: Genotoxicity in Escherichia coli WP2uvrA assessed as number of revertants per plate at 5 ug/plate in absence of rat liver S9 fraction by Ames test (reference value: 45 +/- 9). The class given is toxicity.
Data set [21] deals with Salmonella typhimurium. Put plainly: Genotoxicity in Salmonella typhimurium TA1535 assessed as number of revertants per plate at 500 ug/plate in absence of rat liver S9 fraction by Ames test (reference value: 10 +/- 3). It counts as toxicity. The conditions noted are these: salmonella enterica subsp. enterica serovar typhimurium.
Data set [22] deals with Salmonella typhimurium. Put plainly: Genotoxicity in Salmonella typhimurium TA100 assessed as number of revertants per plate at 50 ug/plate in presence of rat liver S9 fraction by Ames test (reference value: 141 +/- 1). It counts as toxicity. The conditions noted are these: salmonella enterica subsp. enterica serovar typhimurium.
For data set [23], the system named is Lymphocyte. Nature of the data set: Genotoxicity in human lymphocytes assessed as increase in frequency of micronucleated cells at 40 ug/mL after 28 hrs in absence of rat liver S9 fraction by micronucleus assay (reference value: 0.74%). The class given is toxicity, cell-based.
Data set [24] relates to Lymphocyte. Nature of the data set: Genotoxicity in human lymphocytes assessed as replication index at 80 ug/mL after 3 hrs in presence of rat liver S9 fraction by micronucleus assay relative to control. It counts as toxicity, cell-based. The conditions noted are these: s9, 3 h. In short, it runs like this:
as §1

For data set [25], the system named is Plasmodium falciparum. Nature of the data set: Antimalarial activity against Plasmodium falciparum TM90C2B infected in human erythrocytes assessed as reduction in [3H]-hypoxanthine incorporation preincubated for 24 hrs followed by [3H]-hypoxanthine addition measured after 24 hrs by scintillation counting method. The class given is functional, cell-based.
Data set [26] deals with Salmonella typhimurium. Nature of the data set: Genotoxicity in Salmonella typhimurium TA1537 assessed as number of revertants per plate at 1500 ug/plate in absence of rat liver S9 fraction by Ames test (reference value: 19 +/- 9). It counts as toxicity. The conditions noted are these: salmonella enterica subsp. enterica serovar typhimurium.
Data set [27] deals with Plasmodium berghei. Nature of the data set: Antimalarial activity against Plasmodium berghei infected in Swiss Webster mouse assessed as mouse survival rate at 200 mg/kg administered once daily via oral gavage for 4 consecutive days beginning 1 hr after infection measured on day 17 post infection relative to control. It counts as functional. In short, it runs like this:
(§3)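 P. berghei-infected erythrocytes taken from a previously infected mouse were injected intraperitoneally. Oral dosing, once daily for 4 consecutive days, began 1 h after infection, in polyethylene glycol 300/propylene glycol/water (55/25/20 by weight). Chloroquine at 30 mg/kg was the positive control, with a vehicle-only group. Percent survival was recorded daily from day 4 to day 20.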

The subject of data set [28] is Plasmodium berghei. Put plainly: Antimalarial activity against Plasmodium berghei infected in Swiss Webster mouse assessed as mouse survival rate at 200 mg/kg administered once daily via oral gavage for 4 consecutive days beginning 1 hr after infection measured on day 16 post infection relative to control. It counts as functional. In short, it runs like this: as §3

In the case of `Cc1c(Oc2cnc(C(=O)NCCO)cn2)ccc2c1B(O)OC2`, in the data set with Lymphocyte [1], the Activity entry was “Non-Toxic”.
Usually IC50 stands for the concentration that gives 50% inhibition. On to `Cc1c(Oc2cnc(C(=O)N3CC(C)(O)C3)cn2)ccc2c1B(O)OC2`, for which the Activity is given as 9 with Salmonella typhimurium [2]; 20 with Salmonella typhimurium [3]; 43 with Escherichia coli [4]; 9 in the data set with Salmonella typhimurium [5]; 41 in the data set on Escherichia coli [6]; 9 in the data set with Salmonella typhimurium [7]. The Activity with Salmonella typhimurium [8] is reported as 18; with Salmonella typhimurium [9], 132; in the data set with Escherichia coli [10], 40; in the data set with Rattus norvegicus it was -4%; with Salmonella typhimurium [11], 149; with Salmonella typhimurium [12], 8. Besides, the Activity is 15 in the data set on Salmonella typhimurium [13]; 13% in the data set on Lymphocyte [14]; 7% in the data set on Lymphocyte [15]; 1.28% in the data set on Lymphocyte [19]; 35 in the data set on Escherichia coli [20]; 5 with Salmonella typhimurium [21]. Besides, the Activity is on record as 136 with Salmonella typhimurium [22], 1.18% in the data set on Lymphocyte [23], 1% in the data set with Lymphocyte [24] and 10 with Salmonella typhimurium [26]. For the same molecule, the T99.9% was found to be 36 h in the data set with Plasmodium falciparum [16] and 30 h in the data set on Plasmodium falciparum [17]. For the same molecule, the “log(ratio)” value in the data set with Plasmodium falciparum [18] came to 4.1. In addition, the IC50 in the data set on Plasmodium falciparum [25] was 60 nM.
Regarding `CCCC1(O)CN(C(=O)c2cnc(Oc3ccc4c(c3C)B(O)OC4)cn2)C1`, the figures for the survival at 200 mg/kg with Plasmodium berghei [27] and with Plasmodium berghei [28] were 0% and 100%, respectively.

Source of the values: ChEMBL document CHEMBL4038305, “Benzoxaborole Antimalarial Agents. Part 5. Lead Optimization of Novel Amide Pyrazinyloxy Benzoxaboroles and Identification of a Preclinical Candidate” (J Med Chem, 2017).
